Published values collected from several papers.
Protocols differ between the studies behind these lines.
Target: Aurora kinase B (AURKB, Homo sapiens, UniProt Q96GD4)
Observed: enzyme activity

| Structure (SMILES) | action | method | concentration | remaining activity [%] |
| --- | --- | --- | --- | --- |
| Nc1nc(NC2CCCCC2)sc1C(=O)c1ccccc1 | inhibitor |  | 10 µM | 75 |
| O=C1NC(=O)c2cc(Nc3ccc(F)cc3)c(Nc3ccc(F)cc3)cc21 | inhibitor |  | 0.5 µM | 99.7 |
| O=C(NCCCNc1nc(Nc2cccc(NC(=O)N3CCCC3)c2)ncc1Br)C1CCC1 | inhibitor | radiometric | 1 µM | 5 |
| Cc1ccc(C(=O)Nc2ccc(CN3CCN(C)CC3)c(C(F)(F)F)c2)cc1C#Cc1cnc2cccnn12 | inhibitor |  | 23.5 nM | 84 |
| Cc1nn(CC(F)(F)F)cc1Nc1ncc(Br)c(NCCCNC(=O)C2CCC2)n1 | inhibitor | radiometric | 1 µM | 38 |
| COc1cc(Nc2cnc(C#N)c(O[C@H](C)CN(C)C)n2)ncc1-c1cnn(C)c1 | inhibitor | radiometric | 10 µM | 53 |
| CC(C)(C)c1nc(-c2cccc(NS(=O)(=O)c3c(F)cccc3F)c2F)c(-c2ccnc(N)n2)s1 | inhibitor | radiometric | 1 µM | 81 |
| Oc1cccc(-c2nc(N3CCOCC3)c3oc4ncccc4c3n2)c1 | inhibitor |  | 10 µM | 95 |
| Cc1nn(CC(F)(F)F)cc1Nc1nccc(NCCCNC(=O)C2CCC2)n1 | inhibitor | radiometric | 1 µM | 90 |
| CCCOc1ccc(OC)c(F)c1C(=O)c1ccc(C(=O)N[C@@H]2CNC[C@H]2NC(=O)c2ccc3[nH]ncc3c2)cc1 | inhibitor |  | 10 µM | 10 |
| Cc1ccc(Nc2nccc(N(C)c3ccc4c(C)n(C)nc4c3)n2)cc1S(N)(=O)=O | inhibitor |  | 0.5 µM | 64.6 |
| Cc1sc(C(=O)NC2COC2)cc1-n1cc(NC(=O)Nc2c(F)cccc2Cl)cn1 | inhibitor |  | 10 µM | 96.4 |
| COc1cc2ncnc(Nc3ccc(F)c(Cl)c3)c2cc1OCCCN1CCOCC1 |  |  | 0.5 µM | 106 |
| CC(C)(C)C(=O)c1sc(NC2CCCCC2)nc1N | inhibitor |  | 10 µM | 107 |
| O=c1cc(-c2cccc3c2Sc2ccccc2S3)oc(N2CCOCC2)c1 | inhibitor |  | 0.5 µM | 95.8 |
| Cc1nn(CC(F)(F)F)cc1Nc1nccc(NCc2ccc(S(N)(=O)=O)cc2)n1 | inhibitor | radiometric | 1 µM | 82 |
| Nc1ncnc2occ(-c3ccc(NC(=O)Nc4cc(C(F)(F)F)ccc4F)cc3)c12 | inhibitor |  | 20 µM | 0.1 |
| NS(=O)(=O)c1ccc(CNc2ccnc(Nc3cccc(NC(=O)N4CCCC4)c3)n2)cc1 | inhibitor | radiometric | 1 µM | 53 |
| O=C(Nc1cnn(-c2csc(C(=O)NC3COC3)c2)c1)Nc1ccccc1Cl | inhibitor |  | 5 µM | 93 |
